The results in this text go back to ChEMBL document CHEMBL3792366, “Role of disulfide linkage in action of bis(dialkylaminethiocarbonyl)disulfides as potent double-Edged microbicidal spermicide: Design, synthesis and biology” (Eur J Med Chem, 2016).

Converted amounts (≈) assume the structure as drawn. The source made the active and inactive calls. The calls are words filed in the database; no cut-off is given here.

One test has as its system Sporothrix schenckii. The test is described as follows: Antifungal activity against Sporothrix schenckii after 48 hrs by broth microdilution method. The test is classed as functional. Put shortly:
(§1)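 NCCLS broth microdilution in RPMI 1640 buffered with MOPS; starting inoculum 1–5 × 10^3 CFU/mL; plates incubated at 35 °C; MIC read after 48 h.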
(Dilution methods test growth across graded concentrations, often in twofold steps.)

Test [1] concerns Oryctolagus cuniculus. The test is described as follows: In vivo spermicidal activity in Belgian rabbit assessed as decrease in litter size at 15 mg via intravaginal instillation measured 30 to 34 days post gestation period. The test is classed as functional. Also noted: scale not given: the % may be the effect or the level left. In short, it runs like this:
(§2)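 Young adult female Belgian rabbits. Compound was blended into K-Y Jelly, with plain jelly for controls. Two mL of jelly was instilled 10–12 cm deep into the vagina by catheter, with the animal supine.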

The nature of test [2]: Selectivity index, ratio of IC50 for Lactobacillus jensenii ATCC 25258 to MIC for metronidazole resistant trophozoite stage of Trichomonas vaginalis ATCC 50143.
The subject of a further test is HeLa. The test is described as follows: Cytotoxicity against human HeLa cells after 5 hrs by lactate dehydrogenase release assay. The test is classed as cell-based. In short, it runs like this: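 HeLa cells were seeded at 2×10^4/well in triplicate and grown 24 h at 37 °C in 5% CO2. The DMEM was then replaced with medium holding serially diluted compound, and plates were incubated 5 h. LDH release in the supernatant was measured colorimetrically at 490 nm, and IC50 was derived from it.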

For test [3], the system named is Oryctolagus cuniculus. The test is described as follows: In vivo spermicidal activity in Belgian rabbit assessed as decrease in pregnancy rate at 15 mg via intravaginal instillation measured 30 to 34 days post gestation period. The test is classed as functional. Put shortly: as §2
Test [4] relates to Oryctolagus cuniculus. The test is described as follows: In vivo spermicidal activity in Belgian rabbit assessed as decrease in pregnancy rate at 10 mg via intravaginal instillation measured 30 to 34 days post gestation period. The test is classed as functional. Put shortly:
as §2

A further test has as its system Sperm. The test is described as follows: Spermicidal activity in human sperm assessed as decrease in free thiol levels in sperm membrane at MEC after 15 mins by mBBr dye based fluorescence microscopy. The test is classed as functional, cell membranes. In short, it runs like this:
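Semen (0.5 mL) was incubated with 2.5 mL of compound at MEC, or saline, for 15 min at room temperature. Sperm were pelleted at 700×g, washed in PBS and labelled with 0.5 mM (final) mBBr for 15 min in the dark. After washing, cells were imaged by epifluorescence (UV1A filter) at equal exposure times.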

The test system of test [5] is Oryctolagus cuniculus. The test is described as follows: In vivo spermicidal activity in Belgian rabbit assessed as decrease in litter size at 10 mg via intravaginal instillation measured 30 to 34 days post gestation period. The test is classed as functional. The arrangement: scale not given: the % may be the effect or the level left. In short, it runs like this:
as §2

The nature of test [6]: Toxicity in Lactobacillus jensenii ATCC 25258 after 72 hrs.
In a further test the test system is Cryptococcus neoformans. The test is described as follows: Antifungal activity against Cryptococcus neoformans after 48 hrs by broth microdilution method. The test is classed as functional. In short, it runs like this: as §1
Test [7] has as its system Trichomonas vaginalis. The test is described as follows: Potency index, ratio of metronidazole MIC to compound MIC for metronidazole-resistant trophozoite stage of Trichomonas vaginalis ATCC 50143. The test is classed as functional.
Test [8] in a line: Selectivity index, ratio of IC50 for Lactobacillus jensenii ATCC 25258 to MIC for trophozoite stage of Trichomonas vaginalis clinical isolate.
In test [9] the test system is Trichophyton mentagrophytes. The test is described as follows: Antifungal activity against Trichophyton mentagrophytes after 48 hrs by broth microdilution method. The test is classed as functional. In short, it runs like this:
as §1

Another test concerns Candida albicans. The test is described as follows: Antifungal activity against Candida albicans after 48 hrs by broth microdilution method. The test is classed as functional. In short, it runs like this:
as §1

The subject of test [10] is Trichomonas vaginalis. The test is described as follows: Antitrichomonas activity against metronidazole-resistant trophozoite stage of Trichomonas vaginalis ATCC 50143 assessed as cell viability under anaerobic condition after 48 hrs by trypan blue exclusion assay. The test is classed as functional. The following applies: ATCC 50143, 48 h. Put shortly: (§3)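 Log-phase T. vaginalis grown in TYM with 10% FCS, vitamin mix and penicillin/streptomycin at 37 °C. Compounds were made as 100 µg/mL DMSO stocks and serially diluted in TYM down to 0.1 µg/mL; DMSO/TYM served as vehicle. Parasites were incubated anaerobically at 37 °C, and viability was checked by trypan blue exclusion from 3 to 48 h. MIC = lowest concentration killing all cells by 48 h; each test was repeated three times.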

The subject of test [11] is Oryctolagus cuniculus. The test is described as follows: In vivo spermicidal activity in Belgian rabbit assessed as decrease in pregnancy rate administered via intravaginal instillation measured 30 to 34 days post gestation period. The test is classed as functional, organism-based. In short, it runs like this:
as §2

The subject of test [12] is Trichomonas vaginalis. The test is described as follows: Antitrichomonas activity against trophozoite stage of Trichomonas vaginalis clinical isolate assessed as cell viability under anaerobic condition after 48 hrs by trypan blue exclusion assay. The test is classed as functional. Put shortly: as §3
Test [13] has as its system Oryctolagus cuniculus. The test is described as follows: In vivo spermicidal activity in Belgian rabbit assessed as decrease in pregnancy rate at 20 mg via intravaginal instillation measured 30 to 34 days post gestation period. The test is classed as functional. Put shortly: as §2
The subject of another test is Candida parapsilosis. The test is described as follows: Antifungal activity against Candida parapsilosis ATCC 22019 after 48 hrs by broth microdilution method. The test is classed as functional. The following applies: Lodderomyces parapsilosis, ATCC 22019, 48 h. In short, it runs like this:
as §1

Test [14] is described as follows: Spermicidal activity in human sperms assessed as motility measured within 30 secs by phase contrast microscopy. The test is classed as functional, Sperm. In short, it runs like this: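 Liquefied human semen (0.05 mL) was added to 0.25 mL test solution and vortexed 10 s at low speed. Motile sperm were scored visually under phase contrast in five fields within 30 s; assays in triplicate; MEC = minimum effective concentration.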

Test [15] has as its system Oryctolagus cuniculus. The test is described as follows: In vivo spermicidal activity in Belgian rabbit assessed as decrease in litter size at 20 mg via intravaginal instillation measured 30 to 34 days post gestation period. The arrangement: scale not given: the % may be the effect or the level left. The test is classed as functional. Put shortly: as §2
Test [16] concerns Oryctolagus cuniculus. The test is described as follows: In vivo spermicidal activity in Belgian rabbit assessed as decrease in litter size at 25 mg via intravaginal instillation measured 30 to 34 days post gestation period. The test is classed as functional. Also noted: scale not given: the % may be the effect or the level left. Put shortly:
as §2

Test [17] relates to Trichomonas vaginalis. The test is described as follows: Antitrichomonas activity against metronidazole-susceptible Trichomonas vaginalis in sc dosed mouse assessed as pustule formation at 5 ug administered daily measured after 7 days (reference value: 190 mm'2). The test is classed as functional.
Test [18] deals with Trichomonas vaginalis. The test is described as follows: Antitrichomonas activity against metronidazole-susceptible Trichomonas vaginalis in sc dosed mouse assessed as spleen weight at 5 ug administered daily measured after 7 days (reference value: 0.59 g). The test is classed as functional.
The subject of test [19] is Trichomonas vaginalis. The test is described as follows: Antitrichomonas activity against metronidazole-susceptible Trichomonas vaginalis in sc dosed mouse assessed as pustule formation at 5 ug administered daily measured after 5 days (reference value: 109 mm'2). The test is classed as functional.
The subject of test [20] is Oryctolagus cuniculus. The test is described as follows: In vivo spermicidal activity in Belgian rabbit assessed as decrease in litter size at 50 mg via intravaginal instillation measured 30 to 34 days post gestation period. The test is classed as functional. Also noted: scale not given: the % may be the effect or the level left. Put shortly:
as §2

Test [21] concerns Oryctolagus cuniculus. The test is described as follows: In vivo spermicidal activity in Belgian rabbit assessed as decrease in pregnancy rate at 25 mg via intravaginal instillation measured 30 to 34 days post gestation period. The test is classed as functional. In short, it runs like this:
as §2

The test system of test [22] is Trichomonas vaginalis. The test is described as follows: Antitrichomonas activity against Trichomonas vaginalis assessed as reduction in free thiol levels in parasite membrane at MIC after 24 hrs by fluorescence microscopy. The test is classed as functional, organism-based.
The subject of test [23] is Oryctolagus cuniculus. The test is described as follows: In vivo spermicidal activity in Belgian rabbit assessed as decrease in pregnancy rate at 50 mg via intravaginal instillation measured 30 to 34 days post gestation period. The test is classed as functional. Put shortly:
as §2

What is called MIC is the lowest concentration found to suppress growth. As usually defined, the IC50 is the concentration that inhibits the measured activity by half. `CCCCN1CCN(C(=S)SSC(=S)N2CCN(CCCC)CC2)CC1`: the MIC was 114 µM (≈ 49.6 µg/mL) with Sporothrix schenckii; 114 µM (≈ 49.6 µg/mL) with Cryptococcus neoformans; 114 µM (≈ 49.6 µg/mL) in test [9]; 57.4 µM (≈ 25 µg/mL) in the test on Candida albicans; 28.7 µM (≈ 12.5 µg/mL) with Trichomonas vaginalis [10]; 14.3 µM (≈ 6.22 µg/mL) in the test with Trichomonas vaginalis [12]. Further, the MIC in the test with Candida parapsilosis stood at 57.4 µM (≈ 25 µg/mL). Moreover, the Activity is 74% in the test with Oryctolagus cuniculus [1], 67% with Oryctolagus cuniculus [5], “Dose-dependent effect” in the test on Oryctolagus cuniculus [11] and 76% in the test on Oryctolagus cuniculus [15]. In addition, the results for the Selectivity Index in test [2] and in [8] were 12 and 25, respectively. For the same compound, the IC50 in the test with HeLa is 0.359 mM; in test [6], 0.832 mM. The Efficacy with Oryctolagus cuniculus [3] turned out to be 62.5%; in the test with Oryctolagus cuniculus [4], 37.5%; in the test with Oryctolagus cuniculus [13], 50%. The result with Sperm was Active. Also, the Ratio with Trichomonas vaginalis [7] is 4. For the same compound, the MEC in [14] came to 0.001%.

For `N#CCCCN1CCN(C(=S)SSC(=S)N2CCN(CCCC#N)CC2)CC1`, the MIC against Sporothrix schenckii is 109 µM (≈ 49.8 µg/mL); in the test with Cryptococcus neoformans, more than 109 µM; in [9], 109 µM (≈ 49.8 µg/mL); against Candida albicans, more than 109 µM; in the test on Trichomonas vaginalis [10] it was 6.8 µM (≈ 3.11 µg/mL); in the test on Trichomonas vaginalis [12] it was 6.8 µM (≈ 3.11 µg/mL). In the test on Candida parapsilosis, this compound showed an MIC of more than 109 µM. In addition, the Activity worked out at 100% with Oryctolagus cuniculus [16]; 90% in the test with Oryctolagus cuniculus [5]; 5.75 mm2 in the test on Trichomonas vaginalis [17]; 0.3 g with Trichomonas vaginalis [18]; 15 mm2 in the test on Trichomonas vaginalis [19]; 100% with Oryctolagus cuniculus [20]. In addition, in the test on Oryctolagus cuniculus [11], the Activity result is “Dose-dependent effect”. Besides, the Selectivity Index in test [2] and in test [8] was 368 throughout. Also, the IC50 came to 2.51 mM in the test with HeLa and 6.11 mM in [6]. The Efficacy turned out to be 85.7% in the test on Oryctolagus cuniculus [4], 100% in the test with Oryctolagus cuniculus [21] and 100% in the test with Oryctolagus cuniculus [23]. The Ratio in the test on Trichomonas vaginalis [7] was 16. Besides, the result with Trichomonas vaginalis [22] was Active. Moreover, the MEC in test [14] stood at 0.001%.
